Entries after “also recorded” stand apart in the source; their conditions may differ.
Key:
[1] = In vitro metabolism by human liver microsomes; assay type: in vitro ADME; settings: S807 incubation, relative to S807 at time = 0
[2] = system: Sprague-Dawley Rats; assay: 13-week subchronic toxicity study on S807; assay type: in vivo, Crl:CD(SD)IGS BR rats; settings: 2, 10, 20 mg/kg bw/day food ad-mix, 13 weeks
How it was run: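 Crl:CD(SD)IGS BR rats, 20/sex/group, were given the test compound in the diet at 0 (control), 2, 10 or 20 mg/kg bw/day for 93 consecutive days.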

[3] = Dietary exposure estimates; design: species or system human
[4] = system: Sprague-Dawley Rats; assay: 21-day dose-range finding toxicity study on S807; assay type: in vivo, Crl:CD(SD)IGS BR rats; settings: 50, 100, 200 mg/kg bw/day food ad-mix, 21 days
How it was run: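 Dose-range finder for the 90-day study. Crl:CD(SD)IGS BR rats, 5/sex/group, received the test compound continuously in the diet at 50, 100 or 200 mg/kg bw/day for 21 days. One group of 5/sex served as control and received the vehicle diet.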

[5] = In vitro metabolism by rat liver microsomes; assay type: in vitro ADME, Sprague-Dawley rat; settings: S807 incubation, relative to S807 at time = 0
[6] = system: S. typhimurium strains TA98, TA100, TA1535, TA1537 and E. coli strain WP2 uvrA; assay: Bacterial reverse mutation test; assay type: cell-based; settings: 21–5000 μg/plate, plate incorporation and pre-incubation, ±S9
How it was run: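 The assay followed OECD Guideline 471 and used S. typhimurium TA98, TA100, TA1535 and TA1537 and E. coli WP2 uvrA. It was run with and without S9 from livers of Aroclor 1254-treated Sprague-Dawley rats. One compound was tested at 21–5000 μg/plate by plate incorporation and pre-incubation. The other was tested at 50–5000 μg/plate in an initial toxicity-mutation test and a confirmatory mutation test.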

[7] = system: Chinese hamster ovary cells (CHO-WBL); assay: In vitro chromosome aberration test, CHO-WBL cells; assay type: cell-based
[8] = In vivo metabolism of S807 in rats; design: species or system Sprague-Dawley rats; settings: male and female pooled rat plasma, 1 h post dose, 200 mg/kg bw oral
[9] = Pharmacokinetics of S807 in rats, single iv or oral dose; assay type: in vivo, Sprague-Dawley rats; settings: for AUC(0-t) / Cmax / Tmax / Vd / half-life / clearance / bioavailability: Sprague-Dawley, rat, plasma; for clearance: CL (clearance), iv 1 mg/kg bw; for AUClast Ratio / Cmax Ratio: vs 20 mg/kg bw dose
How it was run: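 Sprague-Dawley rats, 4/sex, received a 1 mg/kg bw IV bolus in 20% PEG400/10% ethanol/2% DMSO/68% saline. Sampling was via jugular cannula at pre-dose and 2 min to 8 h. Oral groups (4/sex/group) were gavaged once with 20, 50 or 200 mg/kg bw in 1% methylcellulose and sampled from 15 min to 24 h. Plasma was assayed for parent and metabolites.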

[10] = system: Male Swiss albino (CD-1) mice, bone marrow PCEs; assay: In vivo micronucleus assay in mice, S807
How it was run: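 Swiss Albino (CD-1) mice received a single intraperitoneal injection of the test compound as a DMSO solution (132 mg/mL). Range finding used 3/sex/group at 500, 1000 or 2000 mg/kg bw, then added groups at 800 (3/sex) and 700 (3 males). The definitive phase used 175, 350 and 700 mg/kg bw, 21 animals/group. Readouts were bone-marrow mnPCE incidence and PCE/total erythrocyte ratio versus vehicle. Cyclophosphamide was the positive control.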

[11] = oral gavage 20 mg/kg bw, female
[12] = oral gavage 50 mg/kg bw, female
[13] = oral gavage 200 mg/kg bw, female

**Q.** For `CCCC(CCC)NC(=O)c1ccc2c(c1)OCO2` [S807, N-(heptan-4-yl)benzo[d][1,3]dioxole-5-carboxamide], which “% MS (EIC) Peak Area” value ([1]; 10 min) is on record?
**A.** Its value is 89.4%.

**Q.** And the “% MS (EIC) Peak Area” value ([1]; 20 min)?
**A.** The value was 80.8%.

**Q.** What about the “% MS (EIC) Peak Area” value ([1]; 60 min) of the same compound?
**A.** Its value is 65.0%.

**Q.** What about the Findings [2] of the same compound?
**A.** Its Findings is “No test-article related findings”.

**Q.** And the NOEL [2]?
**A.** Its NOEL is 20 mg/kg bw/day.

**Q.** And the “NOEL as times the estimated dietary exposure (mTAMDI)” value ([3]; NOEL 20 mg/kg bw/day)?
**A.** Its value is 2560 times.

**Q.** And the “margin of safety, NOEL vs estimated use” value ([3]; NOEL 20 mg/kg bw/day vs 4.9 μg/kg bw/day)?
**A.** Its value is > 4000 fold.

**Q.** What about the Findings [4] of the same compound?
**A.** Its Findings is “Lower bw gain in females at 200 mg/kg bw/day; increased liver weight in females at 100 and 200 mg/kg bw/day; histomorphological changes in livers of both male and females at all doses”.

**Q.** And the NOEL [4]?
**A.** Its NOEL is < 50 mg/kg bw/day.

**Q.** And the “% MS (EIC) Peak Area” value ([5]; 10 min)?
**A.** Its value is 70.0%.

**Q.** And the “% MS (EIC) Peak Area” value ([5]; 20 min)?
**A.** The value was 34.0%.

**Q.** What about the “Reverse mutation (in vitro), Result” value [6] of the same compound?
**A.** The value was “not mutagenic; also recorded: Negative”.

**Q.** And the “Chromosome aberration (in vitro), Result” value ([7]; 21–5000 μg/mL, 3 h −S9, 3 h +S9, 18 h −S9)?
**A.** Its value is “did not induce chromosomal aberrations; also recorded: Negative”.

**Q.** What about the “test article concentration with precipitate in the cell cultures” value ([7]; all conditions) of the same compound?
**A.** The value was ≥ 62 µg/mL.

**Q.** What about the “MS (EIC) Peak Area” value [8] of the same compound?
**A.** Its value is 29,000,000 cps.

**Q.** And the AUC(0-t) ([9]; female, iv, 1 mg/kg)?
**A.** The AUC(0-t) was 342 ± 81.4 ng·h/mL.

**Q.** What about the Cmax ([9]; female, iv, 1 mg/kg) of the same compound?
**A.** Its Cmax is 949 ± 222 ng/mL.

**Q.** And the Tmax ([9]; female, iv, 1 mg/kg)?
**A.** The Tmax was 0.033 h.

**Q.** And the Vd ([9]; female, iv, 1 mg/kg)?
**A.** The Vd was 5.61 L/kg.

**Q.** And the half-life ([9]; female, iv, 1 mg/kg)?
**A.** The half-life was 3.02 ± 0.92 h.

**Q.** What about the clearance ([9]; female, iv, 1 mg/kg, female rat) of the same compound?
**A.** The clearance was 47.2 mL/min/kg.

**Q.** What about the AUC(0-t) ([9]; female, po, 20 mg/kg) of the same compound?
**A.** The AUC(0-t) was 166 ± 72.2 ng·h/mL.

**Q.** And the Cmax ([9]; female, po, 20 mg/kg)?
**A.** The Cmax was 187 ± 87.6 ng/mL.

**Q.** What about the Tmax ([9]; female, po, 20 mg/kg) of the same compound?
**A.** The Tmax was 0.25 h.

**Q.** What about the bioavailability ([9]; female, po, 20 mg/kg) of the same compound?
**A.** Its bioavailability is 2.43%.

**Q.** And the half-life ([9]; female, po, 20 mg/kg)?
**A.** The half-life was 1.07 ± 0.67 h.

**Q.** And the AUC(0-t) ([9]; female, po, 50 mg/kg)?
**A.** The AUC(0-t) was 1410 ± 1020 ng·h/mL.

**Q.** What about the Cmax ([9]; female, po, 50 mg/kg) of the same compound?
**A.** Its Cmax is 529 ± 379 ng/mL.

**Q.** What about the Tmax ([9]; female, po, 50 mg/kg) of the same compound?
**A.** The Tmax was 1 h.

**Q.** What about the bioavailability ([9]; female, po, 50 mg/kg) of the same compound?
**A.** Its bioavailability is 8.25%.

**Q.** And the half-life ([9]; female, po, 50 mg/kg)?
**A.** Its half-life is 1.17 ± 0.16 h.

**Q.** And the AUC(0-t) ([9]; female, po, 200 mg/kg)?
**A.** The AUC(0-t) was 108000 ± 27900 ng·h/mL.

**Q.** What about the Cmax ([9]; female, po, 200 mg/kg) of the same compound?
**A.** Its Cmax is 9150 ± 2410 ng/mL.

**Q.** What about the Tmax ([9]; female, po, 200 mg/kg) of the same compound?
**A.** Its Tmax is 3 h.

**Q.** What about the bioavailability ([9]; female, po, 200 mg/kg) of the same compound?
**A.** The bioavailability was 158%.

**Q.** And the half-life ([9]; female, po, 200 mg/kg)?
**A.** Its half-life is 2.62 ± 0.2 h.

**Q.** And the “CL as % of hepatic blood flow” value ([9]; iv, females)?
**A.** Its value is 85.5%.

**Q.** What about the “CL as % of hepatic blood flow” value ([9]; iv, males) of the same compound?
**A.** The value was 55.6%.

**Q.** And the AUC(0-t) ([9]; male, iv, 1 mg/kg)?
**A.** The AUC(0-t) was 491 ± 33.3 ng·h/mL.

**Q.** And the Cmax ([9]; male, iv, 1 mg/kg)?
**A.** The Cmax was 1110 ± 237 ng/mL.

**Q.** And the Tmax ([9]; male, iv, 1 mg/kg)?
**A.** Its Tmax is 0.033 h.

**Q.** What about the Vd ([9]; male, iv, 1 mg/kg) of the same compound?
**A.** The Vd was 4.63 L/kg.

**Q.** And the half-life ([9]; male, iv, 1 mg/kg)?
**A.** The half-life was 3.02 ± 0.24 h.

**Q.** What about the clearance ([9]; male, iv, 1 mg/kg, male rat) of the same compound?
**A.** The clearance was 30.7 mL/min/kg.

**Q.** What about the AUC(0-t) ([9]; male, po, 20 mg/kg) of the same compound?
**A.** Its AUC(0-t) is 182 ± 70.5 ng·h/mL.

**Q.** And the Cmax ([9]; male, po, 20 mg/kg)?
**A.** The Cmax was 174 ± 95.1 ng/mL.

**Q.** What about the Tmax ([9]; male, po, 20 mg/kg) of the same compound?
**A.** Its Tmax is 0.313 h.

**Q.** What about the bioavailability ([9]; male, po, 20 mg/kg) of the same compound?
**A.** Its bioavailability is 1.85%.

**Q.** What about the half-life ([9]; male, po, 20 mg/kg) of the same compound?
**A.** Its half-life is 1.14 ± 0.35 h.

**Q.** And the AUC(0-t) ([9]; male, po, 50 mg/kg)?
**A.** The AUC(0-t) was 4890 ± 4960 ng·h/mL.

**Q.** And the Cmax ([9]; male, po, 50 mg/kg)?
**A.** Its Cmax is 1270 ± 1170 ng/mL.

**Q.** And the Tmax ([9]; male, po, 50 mg/kg)?
**A.** Its Tmax is 1.5 h.

**Q.** What about the bioavailability ([9]; male, po, 50 mg/kg) of the same compound?
**A.** The bioavailability was 19.9%.

**Q.** What about the half-life ([9]; male, po, 50 mg/kg) of the same compound?
**A.** Its half-life is 1.83 ± 0.61 h.

**Q.** And the AUC(0-t) ([9]; male, po, 200 mg/kg)?
**A.** Its AUC(0-t) is 101000 ± 19500 ng·h/mL.

**Q.** And the Cmax ([9]; male, po, 200 mg/kg)?
**A.** Its Cmax is 10500 ± 937 ng/mL.

**Q.** What about the Tmax ([9]; male, po, 200 mg/kg) of the same compound?
**A.** The Tmax was 4 h.

**Q.** And the bioavailability ([9]; male, po, 200 mg/kg)?
**A.** The bioavailability was 103%.

**Q.** And the half-life ([9]; male, po, 200 mg/kg)?
**A.** The half-life was 2.49 ± 0.07 h.

**Q.** And the “AUClast Ratio” value [9, 11]?
**A.** Its value is 1.

**Q.** What about the “Cmax Ratio” value [9, 11] of the same compound?
**A.** Its value is 1.

**Q.** What about the “AUClast Ratio” value ([9]; oral gavage 20 mg/kg bw, male) of the same compound?
**A.** Its value is 1.

**Q.** And the “Cmax Ratio” value ([9]; oral gavage 20 mg/kg bw, male)?
**A.** Its value is 1.

**Q.** And the “AUClast Ratio” value [9, 12]?
**A.** Its value is 8.49.

**Q.** And the “Cmax Ratio” value [9, 12]?
**A.** Its value is 2.83.

**Q.** And the “AUClast Ratio” value ([9]; oral gavage 50 mg/kg bw, male)?
**A.** Its value is 26.9.

**Q.** What about the “Cmax Ratio” value ([9]; oral gavage 50 mg/kg bw, male) of the same compound?
**A.** Its value is 7.30.

**Q.** What about the “AUClast Ratio” value [9, 13] of the same compound?
**A.** The value was 651.

**Q.** And the “Cmax Ratio” value [9, 13]?
**A.** Its value is 48.9.

**Q.** And the “AUClast Ratio” value ([9]; oral gavage 200 mg/kg bw, male)?
**A.** Its value is 555.

**Q.** What about the “Cmax Ratio” value ([9]; oral gavage 200 mg/kg bw, male) of the same compound?
**A.** The value was 60.3.

**Q.** And the “Micronucleus formation (in vivo), Result” value ([10]; 175, 350, 700 mg/kg bw (ip))?
**A.** The value was “neither clastogenic nor aneugenic; also recorded: Negative”.

**Q.** What about the “dose groups with deaths within 48 h of treatment” value ([10]; range finding, ip) of the same compound?
**A.** The value was ≥ 800 mg/kg bw.
